Assay results: ChEMBL document CHEMBL1914423, “New imidazo[2,1-b]thiazole derivatives: synthesis, in vitro anticancer evaluation, and in silico studies” (Eur J Med Chem, 2011)

Key:
SK-MEL-5 = experiment: Antiproliferative activity against human SK-MEL-5 cells after 48 hrs by MTT assay; format: functional, cell-based; conditions: SK-MEL-5, 48 h
IGROV-1 = experiment: Anticancer activity against human IGROV1 cells after 48 hrs by SRB assay; format: functional; conditions: IGROV-1, 48 h
Outline: (§1)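 NCI five-dose screen. Cells in RPMI 1640 with 5% FBS and 2 mM L-glutamine, seeded at 5000–40,000 cells/well according to doubling time, then pre-incubated 24 h at 37 °C in 5% CO2. Drugs dissolved in DMSO, five concentrations by 10-fold or 1/2-log dilution. Cells fixed with TCA, SRB-stained, A515 read. IC50 solved from [(Ti−Tz)/(C−Tz)]×100 = 50.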

OVCAR-3 = experiment: Anticancer activity against human OVCAR3 cells after 48 hrs by SRB assay; format: functional; conditions: OVCAR-3, 48 h
A498 = experiment: Anticancer activity against human A498 cells after 48 hrs by SRB assay; format: functional; conditions: A498, 48 h; outline: as §1
SNB-75 = experiment: Anticancer activity against human SNB75 cells after 48 hrs by SRB assay; format: functional; conditions: SNB-75, 48 h
CCRF-CEM = experiment: Anticancer activity against human CCRF-CEM cells after 48 hrs by SRB assay; format: functional; outline: as §1
SN12C = experiment: Anticancer activity against human SN12C cells after 48 hrs by SRB assay; format: functional
SNB-19 = experiment: Anticancer activity against human SNB19 cells after 48 hrs by SRB assay; format: functional; conditions: SNB-19, 48 h
EKVX = experiment: Anticancer activity against human EKVX cells after 48 hrs by SRB assay; format: functional; outline: as §1
HL-60(TB) = experiment: Anticancer activity against human HL-60(TB) cells after 48 hrs by SRB assay; format: functional; conditions: HL-60, 48 h
Outline: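 NCI-60 five-dose screen. Cells grown in RPMI 1640 with 5% FBS and 2 mM L-glutamine, seeded at 5000–40,000 cells/well, and held 24 h at 37 °C and 5% CO₂ before drug. DMSO stocks were diluted into five concentrations (10-fold or ½-log steps). Settled suspension cells were fixed with cold TCA, SRB-stained, and read at 515 nm. […] was taken where [(Ti−Tz)/(C−Tz)]×100 = 50.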

[1] = Anticancer activity against human Hs 578T cells after 48 hrs by SRB assay; format: functional; outline: as §1
NCI-H322M = experiment: Anticancer activity against human NCI-H322M cells after 48 hrs by SRB assay; format: functional
MDA-MB-435 = experiment: Antiproliferative activity against human MDA-MB-435 cells after 48 hrs by MTT assay; format: functional, cell-based; conditions: MDA-MB-435, 48 h
OVCAR-8 = experiment: Anticancer activity against human OVCAR8 cells after 48 hrs by SRB assay; format: functional; conditions: OVCAR-8, 48 h
UACC-257 = experiment: Anticancer activity against human UACC257 cells after 48 hrs by SRB assay; format: functional; conditions: UACC-257, 48 h
Outline: (§2)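 NCI-60 five-dose mode: cells in RPMI 1640 with 5% FBS and 2 mM glutamine, plated at 5000–40,000 cells/well, and preincubated 24 h, with time-zero plates TCA-fixed. Drug given at five concentrations (10-fold or ½-log serial dilutions). Cold TCA fixation 60 min at 4 °C, SRB stain, Tris solubilization, A515. IC50 taken where [(Ti−Tz)/(C−Tz)]×100 = 50.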

KM12 = experiment: Anticancer activity against human KM12 cells after 48 hrs by SRB assay; format: functional; conditions: KM12, 48 h; outline: as §1
DU-145 = experiment: Anticancer activity against human DU145 cells after 48 hrs by SRB assay; format: functional; conditions: DU-145, 48 h; outline: as §1
PC-3 = experiment: Anticancer activity against human PC3 cells after 48 hrs by SRB assay; format: functional; conditions: PC-3, 48 h
UO-31 = experiment: Anticancer activity against human UO31 cells after 48 hrs by SRB assay; format: functional; conditions: UO-31, 48 h; outline: as §2
A549 = experiment: Anticancer activity against human A549 cells after 48 hrs by SRB assay; format: functional; conditions: A549, 48 h; outline: as §1
MOLT-4 = experiment: Anticancer activity against human MOLT4 cells after 48 hrs by SRB assay; format: functional; conditions: MOLT-4, 48 h
NCI-H23 = experiment: Anticancer activity against human NCI-H23 cells after 48 hrs by SRB assay; format: functional; conditions: NCI-H23, 48 h
HCT-116 = experiment: Anticancer activity against human HCT116 cells after 48 hrs by SRB assay; format: functional; conditions: HCT-116, 48 h; outline: as §1
SF-295 = experiment: Anticancer activity against human SF295 cells after 48 hrs by SRB assay; format: functional; conditions: SF-295, 48 h
HCC 2998 = experiment: Anticancer activity against human HCC2998 cells after 48 hrs by SRB assay; format: functional; conditions: HCC 2998, 48 h; outline: as §1
T47D = experiment: Anticancer activity against human T47D cells after 48 hrs by SRB assay; format: functional; outline: as §2
NCI-H226 = experiment: Anticancer activity against human NCI-H226 cells after 48 hrs by SRB assay; format: functional; conditions: NCI-H226, 48 h
SR = experiment: Anticancer activity against human SR cells after 48 hrs by SRB assay; format: functional; outline: as §2
TK-10 = experiment: Anticancer activity against human TK10 cells after 48 hrs by SRB assay; format: functional; conditions: TK-10, 48 h; outline: as §2
[2] = read-out: LC50 (the source's name)

## O=C(NCCNc1nccc(-c2c(-c3cccc(O)c3)nc3sccn23)n1)c1ccccc1
SK-MEL-5
  IC50: 4.15 µM
IGROV-1
  GI50: 3.61 µM
  TGI: 50.8 µM
IGROV-1; [2]
  CC50: > 100 µM
OVCAR-3
  GI50: 12.3 µM
  TGI: 64.8 µM
OVCAR-3; [2]
  CC50: > 100 µM
A498
  GI50: 3.68 µM
  TGI: 19.3 µM
A498; [2]
  CC50: 58 µM
SNB-75
  GI50: 3.27 µM
  TGI: 28.1 µM
SNB-75; [2]
  CC50: > 100 µM
CCRF-CEM
  GI50: 3.38 µM
  TGI: 34.1 µM
CCRF-CEM; [2]
  CC50: > 100 µM
SN12C
  GI50: 9.04 µM
  TGI: 38.4 µM
SN12C; [2]
  CC50: > 100 µM
SNB-19
  GI50: 29.4 µM
  TGI: > 100 µM
SNB-19; [2]
  CC50: > 100 µM
EKVX
  GI50: 25 µM
  TGI: > 100 µM
HL-60(TB)
  GI50: 10.2 µM
  TGI: 29.6 µM
[1]
  GI50: 4.86 µM
  TGI: 38.3 µM
[1]; [2]
  CC50: > 100 µM
NCI-H322M
  GI50: 26.3 µM
  TGI: > 100 µM
NCI-H322M; [2]
  CC50: > 100 µM
MDA-MB-435
  IC50: 0.578 µM
OVCAR-8
  GI50: 11.1 µM
  TGI: 78.8 µM
OVCAR-8; [2]
  CC50: > 100 µM
UACC-257
  GI50: 0.489 µM
  TGI: 18.5 µM
UACC-257; [2]
  CC50: > 100 µM
KM12
  GI50: 12.1 µM
  TGI: 28.5 µM
KM12; [2]
  CC50: 67.1 µM
DU-145
  GI50: 19.7 µM
  TGI: 68.7 µM
DU-145; [2]
  CC50: > 100 µM
PC-3
  GI50: 11.9 µM
  TGI: 65.7 µM
PC-3; [2]
  CC50: > 100 µM
UO-31
  GI50: 12.2 µM
  TGI: 88.7 µM
UO-31; [2]
  CC50: > 100 µM
A549
  GI50: 9.21 µM
  TGI: 46.5 µM
MOLT-4
  GI50: 13.5 µM
  TGI: 74.2 µM
MOLT-4; [2]
  CC50: > 100 µM
NCI-H23
  GI50: 10 µM
  TGI: 30.7 µM
HCT-116
  GI50: 4.82 µM
  TGI: 17.5 µM
HCT-116; [2]
  CC50: 49.6 µM
SF-295
  GI50: 12.9 µM
  TGI: 38 µM
SF-295; [2]
  CC50: > 100 µM
HCC 2998
  GI50: 13.8 µM
  TGI: 31.2 µM
HCC 2998; [2]
  CC50: 70.3 µM
T47D
  GI50: 11 µM
  TGI: 49 µM
T47D; [2]
  CC50: > 100 µM
NCI-H226
  GI50: 7.95 µM
  TGI: 45.3 µM
SR
  GI50: 5.68 µM
  TGI: 50 µM
SR; [2]
  CC50: > 100 µM
TK-10
  GI50: 11.7 µM
  TGI: 37.1 µM
TK-10; [2]
  CC50: > 100 µM
